Reference: ChEMBL document CHEMBL1149875, “DNA threading bis(9-aminoacridine-4-carboxamides): effects of piperidine sidechains on DNA binding, cytotoxicity and cell cycle arrest” (Bioorg Med Chem, 2008)
Calls of active or inactive are those of the source. No cut-off for these calls is given here. *1 amine or outer side, *2 acyl side, *3 side chain or, on linkers, in order; H or OH if unused. Where a SMILES comes first, the peptide text is derived from it. Bridges are numbered along the chain shown (N, C = ends). Roman numbers before positions name the chains, in order. [ ]: non-standard residue; d: D form. Actinocin(1to9) = Cc1c2oc3c(C)ccc(C(=O)[*:2])c3nc-2c(C(=O)[*:1])c(N)c1=O; NMeV = CN[C@H](C(=O)O)C(C)C; Sar = CNCC(=O)O

Experiments:
CCRF-CEM [1] = test: Cytotoxicity against human CCRF-CEM cells after 72 hrs; format: functional, cell-based
How it was run: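 CCRF-CEM human leukaemia cells exposed to agents for 72 h at 37 °C in RPMI 1640 with 10% foetal bovine serum. Cells counted with a Coulter Counter, duplicates per concentration, experiment repeated ≥3 times; IC50 from curve fitting.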

CCRF-CEM [2] = test: Cell cycle arrest in human CCRF-CEM cells assessed as accumulation at G2/M phase at 10 times IC50 after 24 hrs by flow cytometry; format: functional
How it was run: (§1)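 CCRF-CEM cells seeded at 1 × 10^5 per ml in flasks and grown 24 h. Drug then added at 1×, 2×, 5× or 10× the measured 72 h IC50 and cells incubated a further 24 h; untreated controls. Cells washed in PBS, fixed in ice-cold ethanol, stained with propidium iodide and analysed by flow cytometry for % cells at G2/M.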

Escherichia coli = test: Binding affinity to Escherichia coli pBR322 DNA assessed as equivalence binding ratio by agarose gel electrophoresis
How it was run: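 Supercoiled pBR322 closed circular DNA (150 ng, 23.6 µM bp) mixed with dimer in tris acetate buffer pH 7.5, 40 mM for Pip dimers and 10 mM for NMP dimers; 1 h dark incubation at room temperature; 0.8% agarose gel, 74 V (5 V/cm), 1 h 15 min. Equivalence ratio in base-pair units, taken where supercoiling is removed and closed and nicked circles co-migrate; ≥3 titrations.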

CCRF-CEM [3] = test: Cell cycle arrest in human CCRF-CEM cells assessed as accumulation at G2/M phase at 5 times IC50 after 24 hrs by flow cytometry; format: functional; how it was run: as §1
CCRF-CEM [4] = test: Cell cycle arrest in human CCRF-CEM cells assessed as accumulation at G2/M phase after 24 hrs by flow cytometry; format: functional, cell-based; how it was run: as §1
CCRF-CEM [5] = test: Cell cycle arrest in human CCRF-CEM cells assessed as accumulation at G2/M phase at 1 time IC50 after 24 hrs by flow cytometry; format: functional; how it was run: as §1

| SMILES | IC50 (CCRF-CEM [1]) | Activity (CCRF-CEM [2]) | Ratio (Escherichia coli) | Activity (CCRF-CEM [3]) | Activity (CCRF-CEM [4]) | Activity (CCRF-CEM [5]) |
| --- | --- | --- | --- | --- | --- | --- |
| CN1CCC(NC(=O)c2cccc3c(NCCCCCCCCNc4c5ccccc5nc5c(C(=O)NC6CCN(C)CC6)cccc45)c4ccccc4nc23)CC1 | 130 nM | 43% | 0.175 |  |  |  |
| CN1CCC(NC(=O)c2cccc3c(NCCN4CCN(CCNc5c6ccccc6nc6c(C(=O)NC7CCN(C)CC7)cccc56)CC4)c4ccccc4nc23)CC1 | 800 nM |  |  | 52% |  |  |
| CN1CCC(NC(=O)c2cccc3c(NCCCCCCNc4c5ccccc5nc5c(C(=O)NC6CCN(C)CC6)cccc45)c4ccccc4nc23)CC1 | 210 nM |  | 0.25 |  |  |  |
| O=C(NCCN1CCCCC1)c1cccc2c(NCCCCCCCCNc3c4ccccc4nc4c(C(=O)NCCN5CCCCC5)cccc34)c3ccccc3nc12 | 99 nM |  | 0.16 |  | inactive |  |
| COc1cc(NS(C)(=O)=O)ccc1Nc1c2ccccc2nc2ccccc12 [AMSACRINE] | 130 nM |  |  |  |  | 68% |
| O=C(NCCN1CCCCC1)c1cccc2c(NCCNCCNCCNc3c4ccccc4nc4c(C(=O)NCCN5CCCCC5)cccc34)c3ccccc3nc12 | 270 nM |  | 0.16 |  | inactive |  |
| CN(C)CCNC(=O)c1cccc2c(N)c3ccccc3nc12 | 120 nM | 61% |  |  |  |  |
| Cc1c2oc3c(C)ccc(C(=O)N[C@@H]4C(=O)N[C@H](C(C)C)C(=O)N5CCC[C@H]5C(=O)N(C)CC(=O)N(C)[C@@H](C(C)C)C(=O)O[C@@H]4C)c3nc-2c(C(=O)N[C@@H]2C(=O)N[C@H](C(C)C)C(=O)N3CCC[C@H]3C(=O)N(C)CC(=O)N(C)[C@@H](C(C)C)C(=O)O[C@@H]2C)c(N)c1=O [DACTINOMYCIN] (I: T[dV]P[Sar][NMeV] / II: T[dV]P[Sar][NMeV]; ester I:1-I:C, II:1-II:C; linker I:N-II:N via Actinocin(1to9)) | 1.6 nM |  |  |  | inactive |  |
| CN1CCC(NC(=O)c2cccc3c(NCCCCNCCCNc4c5ccccc5nc5c(C(=O)NC6CCN(C)CC6)cccc45)c4ccccc4nc23)CC1 | 340 nM |  | 0.21 |  |  |  |
| O=C(NCCN1CCCCC1)c1cccc2c(NCCCCCCNc3c4ccccc4nc4c(C(=O)NCCN5CCCCC5)cccc34)c3ccccc3nc12 | 200 nM |  | 0.14 |  | inactive |  |
| O=C(NCCN1CCCCC1)c1cccc2c(NCCCNCCCNc3c4ccccc4nc4c(C(=O)NCCN5CCCCC5)cccc34)c3ccccc3nc12 | 260 nM |  | 0.14 |  | inactive |  |
| CN1CCC(NC(=O)c2cccc3c(NCCNCCNCCNc4c5ccccc5nc5c(C(=O)NC6CCN(C)CC6)cccc45)c4ccccc4nc23)CC1 | 1100 nM | 40% | 0.11 |  |  |  |
| O=C(NCCN1CCCCC1)c1cccc2c(NCCCCNCCCNc3c4ccccc4nc4c(C(=O)NCCN5CCCCC5)cccc34)c3ccccc3nc12 | 230 nM |  | 0.135 |  | inactive |  |
| CN1CCC(NC(=O)c2cccc3c(NCCCNCCCNc4c5ccccc5nc5c(C(=O)NC6CCN(C)CC6)cccc45)c4ccccc4nc23)CC1 | 680 nM | 50% | 0.24 |  |  |  |
| O=C(NCCN1CCCCC1)c1cccc2c(NCCN3CCN(CCNc4c5ccccc5nc5c(C(=O)NCCN6CCCCC6)cccc45)CC3)c3ccccc3nc12 | 130 nM |  | 0.13 |  | inactive |  |
